Consider three molecules from ChEMBL document CHEMBL5247673, “Discovery of Small Molecules Targeting the Frameshifting Element RNA in SARS-CoV-2 Viral Genome” (ACS Med Chem Lett, 2023).

Test [1] can be described thus: Inhibition of programmed -1 ribosomal frameshifting in human MCF7 cells harboring pCherryGFP-CoV2-WT plasmid assessed as inhibition of GFP expression at 50 uM incubated for 30 mins by fluorescence microscopic analysis. The class given is functional. The following applies: MCF7, 0.5 h. An outline of the steps:
(§1)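 MCF-7 cells were treated with compound at various concentrations and transfected with an mCherry–FSE–GFP reporter: WT, a stop-codon negative control, or an in-frame no-FSE plasmid. GFP expression was the read-out, compared with a DMSO (0 μM) control. Data are mean ± SD of three independent experiments.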

Test [2] in a line: (§2) Inhibition of programmed -1 ribosomal frameshifting in human MCF7 cells harboring pCherryGFP-CoV2-WT plasmid assessed as inhibition of GFP expression incubated for 30 mins by fluorescence microscopic analysis. The following applies: MCF7, 0.5 h. The class given is functional, cell-based. A digest of the protocol: as §1
For another test, the system named is MCF7. The description is as §2. The class given is functional, cell-based. An outline of the steps: as §1

The term inhibition denotes the percentage by which the read-out fell short of the control. The term IC50 denotes the concentration needed to halve the response being measured.

As for `COc1ccc(-c2nc(NCCN3CCOCC3)c3cc(OC)ccc3n2)cc1`, in test [1], the inhibition at 50 µM was 50%. For `CCNCC1CCN(c2c(F)cc3c(=O)c(C(=O)O)cn(CC)c3c2F)C1` (stereo not drawn) [MERAFLOXACIN], the IC50 in test [2] was found to be 33.5 µM.

For the molecule `COc1ccc(-c2nc(NCCN3CCOCC3)c3ccccc3n2)cc1`, the inhibition result in the test on MCF7 was “Dose-Dependent Effect”.
